Measurements as given in ChEMBL document CHEMBL2010643 (Bioorg Med Chem Lett, 2012).
Active and inactive are the calls of the source. No cut-off for these calls is given here.

Key:
[1] = target: Angiopoietin-1 receptor (Homo sapiens) (UniProt Q02763); experiment: Inhibition of TIE2 assessed as residual activity at 1 uM relative to control
[2] = target: Dual specificity protein kinase TTK (Homo sapiens) (UniProt P33981); experiment: Inhibition of TTK assessed as residual activity at 1 uM relative to control
Chain of Dual specificity protein kinase TTK (Homo sapiens) (P33981 whole entry): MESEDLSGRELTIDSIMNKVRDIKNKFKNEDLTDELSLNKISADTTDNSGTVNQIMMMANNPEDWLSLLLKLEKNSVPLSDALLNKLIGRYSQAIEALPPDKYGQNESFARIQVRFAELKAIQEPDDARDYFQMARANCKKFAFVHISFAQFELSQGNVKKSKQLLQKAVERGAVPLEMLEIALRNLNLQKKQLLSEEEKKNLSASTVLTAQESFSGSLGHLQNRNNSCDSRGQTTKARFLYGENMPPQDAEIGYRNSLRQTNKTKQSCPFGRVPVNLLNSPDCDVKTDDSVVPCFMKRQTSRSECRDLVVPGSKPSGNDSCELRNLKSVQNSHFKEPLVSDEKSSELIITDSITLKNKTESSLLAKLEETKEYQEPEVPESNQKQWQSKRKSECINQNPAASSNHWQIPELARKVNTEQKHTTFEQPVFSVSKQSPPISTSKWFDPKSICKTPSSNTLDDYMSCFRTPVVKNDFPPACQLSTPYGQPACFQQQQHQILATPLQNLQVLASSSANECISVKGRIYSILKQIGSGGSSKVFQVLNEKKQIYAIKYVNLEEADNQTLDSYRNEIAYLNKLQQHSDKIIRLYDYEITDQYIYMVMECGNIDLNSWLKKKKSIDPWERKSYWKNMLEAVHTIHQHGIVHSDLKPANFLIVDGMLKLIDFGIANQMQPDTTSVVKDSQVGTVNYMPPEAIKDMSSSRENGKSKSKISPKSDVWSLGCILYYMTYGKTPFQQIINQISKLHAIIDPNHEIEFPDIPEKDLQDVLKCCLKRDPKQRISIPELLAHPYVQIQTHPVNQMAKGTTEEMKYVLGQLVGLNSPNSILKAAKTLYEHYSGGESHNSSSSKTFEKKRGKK
In short: (§1)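 Radioactivity-based enzymatic kinase assays run across a 124-kinase profiling panel (Dundee), reporting the remaining kinase activity relative to a control.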

[3] = target: Eukaryotic translation initiation factor 2-alpha kinase 3 (Homo sapiens) (UniProt Q9NZJ5); experiment: Inhibition of EIF2AK3 assessed as residual activity at 10 uM relative to control
[4] = target: Mitogen-activated protein kinase 15 (Homo sapiens) (UniProt Q8TD08); experiment: Inhibition of ERK8 assessed as residual activity at 10 uM relative to control
[5] = target: Insulin receptor-related protein (Homo sapiens) (UniProt P14616); experiment: Inhibition of IRR assessed as residual activity at 10 uM relative to control
Chain of Insulin receptor-related protein (Homo sapiens) (P14616 27-742 limits assumed): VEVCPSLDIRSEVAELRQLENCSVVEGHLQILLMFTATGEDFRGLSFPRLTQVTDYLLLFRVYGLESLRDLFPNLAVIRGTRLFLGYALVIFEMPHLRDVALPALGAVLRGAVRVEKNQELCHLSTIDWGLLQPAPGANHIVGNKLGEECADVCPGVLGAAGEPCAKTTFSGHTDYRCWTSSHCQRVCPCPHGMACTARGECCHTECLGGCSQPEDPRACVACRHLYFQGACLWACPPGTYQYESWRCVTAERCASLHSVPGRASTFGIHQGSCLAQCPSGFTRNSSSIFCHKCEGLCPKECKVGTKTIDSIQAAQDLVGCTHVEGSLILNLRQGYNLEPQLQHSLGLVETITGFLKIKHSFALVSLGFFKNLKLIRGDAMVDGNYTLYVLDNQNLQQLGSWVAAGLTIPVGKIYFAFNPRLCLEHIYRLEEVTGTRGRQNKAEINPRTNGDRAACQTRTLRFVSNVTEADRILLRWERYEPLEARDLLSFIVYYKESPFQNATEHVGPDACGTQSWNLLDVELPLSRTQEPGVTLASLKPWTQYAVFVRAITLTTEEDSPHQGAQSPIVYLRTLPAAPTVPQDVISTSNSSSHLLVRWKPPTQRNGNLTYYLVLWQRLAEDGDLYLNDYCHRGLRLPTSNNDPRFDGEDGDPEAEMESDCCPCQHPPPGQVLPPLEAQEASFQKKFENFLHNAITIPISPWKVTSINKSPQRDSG
Chain of Insulin receptor-related protein (Homo sapiens) (P14616 747-1297 limits assumed): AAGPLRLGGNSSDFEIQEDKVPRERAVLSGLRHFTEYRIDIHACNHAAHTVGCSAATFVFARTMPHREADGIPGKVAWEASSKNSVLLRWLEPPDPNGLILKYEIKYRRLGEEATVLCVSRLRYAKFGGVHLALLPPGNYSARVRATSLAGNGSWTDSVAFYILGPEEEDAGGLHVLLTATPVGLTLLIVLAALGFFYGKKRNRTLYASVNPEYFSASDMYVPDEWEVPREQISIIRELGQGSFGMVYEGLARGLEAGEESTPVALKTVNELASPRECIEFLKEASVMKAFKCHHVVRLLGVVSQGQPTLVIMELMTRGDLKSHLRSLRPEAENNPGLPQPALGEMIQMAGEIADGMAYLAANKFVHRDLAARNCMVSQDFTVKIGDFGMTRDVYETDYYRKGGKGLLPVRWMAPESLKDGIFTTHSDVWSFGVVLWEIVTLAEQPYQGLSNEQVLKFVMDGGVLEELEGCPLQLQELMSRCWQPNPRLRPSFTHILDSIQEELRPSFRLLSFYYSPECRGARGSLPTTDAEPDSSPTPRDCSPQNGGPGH

[6] = target: Serine/threonine-protein kinase STK11 (Homo sapiens) (UniProt Q15831); experiment: Inhibition of LKB1 assessed as residual activity at 10 uM relative to control
Chain of Serine/threonine-protein kinase STK11 (Homo sapiens) (Q15831 whole entry): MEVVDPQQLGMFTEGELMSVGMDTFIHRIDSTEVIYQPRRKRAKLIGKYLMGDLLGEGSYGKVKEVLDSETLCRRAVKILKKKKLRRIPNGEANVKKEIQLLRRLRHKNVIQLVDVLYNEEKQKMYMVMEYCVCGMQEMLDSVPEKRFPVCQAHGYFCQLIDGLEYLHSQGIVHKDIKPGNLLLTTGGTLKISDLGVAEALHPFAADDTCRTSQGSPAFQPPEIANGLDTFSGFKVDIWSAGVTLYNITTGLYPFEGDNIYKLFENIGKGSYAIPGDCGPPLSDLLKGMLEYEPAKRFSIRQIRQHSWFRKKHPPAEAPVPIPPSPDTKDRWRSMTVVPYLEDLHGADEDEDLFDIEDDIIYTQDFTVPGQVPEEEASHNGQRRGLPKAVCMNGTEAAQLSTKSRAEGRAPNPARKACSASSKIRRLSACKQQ

[7] = target: Dual specificity mitogen-activated protein kinase kinase 1 (Homo sapiens) (UniProt Q02750); experiment: Inhibition of MKK1 assessed as residual activity at 10 uM relative to control
[8] = target: Dual specificity mitogen-activated protein kinase kinase 6 (Homo sapiens) (UniProt P52564); experiment: Inhibition of MKK6 assessed as residual activity at 10 uM relative to control
[9] = target: Serine/threonine-protein kinase 16 (Homo sapiens) (UniProt O75716); experiment: Inhibition of MPSK1 assessed as residual activity at 10 uM relative to control
[10] = target: T1, Leucine-rich repeat serine/threonine-protein kinase 2 (Homo sapiens, UniProt Q5S007); experiment: Inhibition of wild-type LRRK2 phosphorylation at Ser910 expressed in HEK293 cells after 90 mins by immunoblot analysis; format: cell-based
T1 sequence (Q5S007 whole entry): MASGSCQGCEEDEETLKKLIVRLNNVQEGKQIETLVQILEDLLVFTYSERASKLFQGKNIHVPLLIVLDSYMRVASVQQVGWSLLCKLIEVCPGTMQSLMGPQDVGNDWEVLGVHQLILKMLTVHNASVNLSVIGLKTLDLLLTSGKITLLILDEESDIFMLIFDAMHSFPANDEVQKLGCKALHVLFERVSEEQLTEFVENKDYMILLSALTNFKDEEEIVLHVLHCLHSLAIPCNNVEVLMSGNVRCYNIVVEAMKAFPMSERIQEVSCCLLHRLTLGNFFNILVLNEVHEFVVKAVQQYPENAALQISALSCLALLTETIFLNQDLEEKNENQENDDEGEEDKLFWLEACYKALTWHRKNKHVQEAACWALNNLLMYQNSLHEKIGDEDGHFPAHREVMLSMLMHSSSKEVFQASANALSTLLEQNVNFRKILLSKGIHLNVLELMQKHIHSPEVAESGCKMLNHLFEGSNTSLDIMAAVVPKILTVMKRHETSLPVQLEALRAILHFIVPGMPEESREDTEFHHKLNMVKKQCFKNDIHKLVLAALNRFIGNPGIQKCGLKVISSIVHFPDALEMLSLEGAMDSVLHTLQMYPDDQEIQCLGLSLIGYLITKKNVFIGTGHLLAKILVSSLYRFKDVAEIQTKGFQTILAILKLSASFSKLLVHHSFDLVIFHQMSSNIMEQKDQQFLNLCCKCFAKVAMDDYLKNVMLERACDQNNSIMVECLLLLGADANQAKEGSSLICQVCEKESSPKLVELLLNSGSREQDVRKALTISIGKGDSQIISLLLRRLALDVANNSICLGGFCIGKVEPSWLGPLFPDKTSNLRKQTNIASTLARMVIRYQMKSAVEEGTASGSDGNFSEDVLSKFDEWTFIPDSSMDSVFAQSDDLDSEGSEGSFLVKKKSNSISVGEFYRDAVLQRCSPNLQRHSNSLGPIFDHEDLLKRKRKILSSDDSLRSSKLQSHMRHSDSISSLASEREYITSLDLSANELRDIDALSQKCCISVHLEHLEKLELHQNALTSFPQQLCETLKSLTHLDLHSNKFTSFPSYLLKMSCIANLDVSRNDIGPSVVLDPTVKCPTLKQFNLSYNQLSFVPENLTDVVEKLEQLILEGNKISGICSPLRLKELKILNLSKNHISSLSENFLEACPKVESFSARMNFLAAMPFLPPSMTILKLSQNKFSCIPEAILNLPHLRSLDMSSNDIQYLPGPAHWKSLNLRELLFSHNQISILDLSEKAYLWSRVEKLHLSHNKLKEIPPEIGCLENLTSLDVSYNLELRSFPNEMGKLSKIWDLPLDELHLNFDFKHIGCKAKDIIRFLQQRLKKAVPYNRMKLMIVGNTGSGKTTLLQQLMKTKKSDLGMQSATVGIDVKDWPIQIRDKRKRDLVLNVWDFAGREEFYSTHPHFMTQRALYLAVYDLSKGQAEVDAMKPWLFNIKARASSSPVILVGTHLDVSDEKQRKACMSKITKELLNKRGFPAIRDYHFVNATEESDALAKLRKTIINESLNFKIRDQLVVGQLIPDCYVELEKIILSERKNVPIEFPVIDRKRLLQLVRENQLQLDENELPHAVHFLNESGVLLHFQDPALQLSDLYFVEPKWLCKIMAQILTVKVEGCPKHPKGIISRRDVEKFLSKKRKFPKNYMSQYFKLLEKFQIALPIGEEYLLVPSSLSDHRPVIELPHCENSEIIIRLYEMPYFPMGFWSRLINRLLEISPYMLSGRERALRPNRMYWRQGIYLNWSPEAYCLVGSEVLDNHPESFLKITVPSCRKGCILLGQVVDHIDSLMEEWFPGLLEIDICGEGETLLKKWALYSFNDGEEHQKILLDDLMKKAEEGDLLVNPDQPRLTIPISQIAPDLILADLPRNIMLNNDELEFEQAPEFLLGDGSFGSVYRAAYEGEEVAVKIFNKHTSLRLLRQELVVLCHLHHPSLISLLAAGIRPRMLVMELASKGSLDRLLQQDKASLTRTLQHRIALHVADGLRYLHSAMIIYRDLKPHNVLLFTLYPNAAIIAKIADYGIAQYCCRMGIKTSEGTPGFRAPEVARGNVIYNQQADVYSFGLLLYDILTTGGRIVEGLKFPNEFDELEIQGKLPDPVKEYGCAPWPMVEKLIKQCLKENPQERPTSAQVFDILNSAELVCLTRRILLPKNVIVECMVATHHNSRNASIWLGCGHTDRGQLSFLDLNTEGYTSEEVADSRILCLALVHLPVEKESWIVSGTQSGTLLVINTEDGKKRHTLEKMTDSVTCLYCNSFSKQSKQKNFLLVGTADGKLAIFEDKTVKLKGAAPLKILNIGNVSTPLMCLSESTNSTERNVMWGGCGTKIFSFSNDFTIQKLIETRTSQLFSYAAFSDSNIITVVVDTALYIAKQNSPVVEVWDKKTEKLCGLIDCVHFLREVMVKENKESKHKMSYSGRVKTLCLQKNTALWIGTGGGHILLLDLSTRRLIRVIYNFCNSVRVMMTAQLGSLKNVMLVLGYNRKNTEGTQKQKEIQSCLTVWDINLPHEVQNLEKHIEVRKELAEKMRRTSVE
In short: (§2)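 HEK293 cells stably expressing wild-type GFP-LRRK2 exposed to DMSO or increasing inhibitor concentrations for 90 min. Lysates immunoblotted for LRRK2 phosphorylated at Ser910 and Ser935 and for total LRRK2.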

[11] = target: T1, Leucine-rich repeat serine/threonine-protein kinase 2; experiment: Inhibition of wild-type LRRK2 phosphorylation at Ser935 expressed in HEK293 cells after 90 mins by immunoblot analysis; format: cell-based; in short: as §2
[12] = target: T1, Leucine-rich repeat serine/threonine-protein kinase 2; experiment: Inhibition of wild-type LRRK2 phosphorylation at Ser935 expressed in HEK293 cells at 0.1 to 0.3 uM after 90 mins by immunoblot analysis; format: cell-based; in short: as §2
[13] = system: Plasma; experiment: AUClast in Swiss albino mouse plasma at 10 mg/kg, po; format: ADME, organism-based; design: time 0 - last, dose 10 mg/kg, route oral; details: in vivo
In short: (§3)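 Male Swiss Albino mice were given a single dose, either intravenous at 1 mg/kg or oral at 10 mg/kg. AUClast was measured in plasma and in brain. Half-life, plasma clearance, volume of distribution and oral bioavailability were derived from the plasma data.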

[14] = system: Brain; experiment: AUClast in Swiss albino mouse brain at 10 mg/kg, po; format: ADME, organism-based; design: time 0 - last, dose 10 mg/kg, route oral; details: in vivo; in short: as §3
[15] = target: MAP kinase-activated protein kinase 5 (Homo sapiens) (UniProt Q8IW41); experiment: Inhibition of PRAK assessed as residual activity at 10 uM relative to control
[16] = target: Ribosomal protein S6 kinase beta-1 (Homo sapiens) (UniProt P23443); experiment: Inhibition of S6K1 assessed as residual activity at 10 uM relative to control
[17] = target: Proto-oncogene tyrosine-protein kinase Src (Homo sapiens) (UniProt P12931); experiment: Inhibition of Src assessed as residual activity at 10 uM relative to control
[18] = target: Serine/threonine-protein kinase TBK1 (Homo sapiens) (UniProt Q9UHD2); experiment: Inhibition of TBK1 assessed as residual activity at 10 uM relative to control
[19] = target: Dual specificity protein kinase TTK (Homo sapiens) (UniProt P33981); experiment: Inhibition of TTK assessed as residual activity at 10 uM relative to control; in short: as §1
[20] = target: Tyrosine-protein kinase ZAP-70 (Homo sapiens) (UniProt P43403); experiment: Inhibition of ZAP70 assessed as residual activity at 10 uM relative to control; in short: as §1
[21] = target: T2, Cyclin-dependent kinase 2/cyclin A (Homo sapiens) (UniProt P24941+P20248+P78396); experiment: Inhibition of CDK2-Cyclin A assessed as residual activity at 1 uM relative to control; format: protein-complex assay
In short: (§4)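 Standard radioactivity-based enzymatic assays were run across a 124-kinase panel (Dundee profiling), with compound at 1 µM. Kinase activity was expressed relative to control.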

[22] = Inhibition of CK1 assessed as residual activity at 1 uM relative to control; in short: as §4
[23] = system: Mus musculus; experiment: Inhibition of LRRK2 phosphorylation at Ser910 in C57BL/6 mouse spleen at 50 mg/kg, po administered for 8 hrs followed by 2 hrs dosing; format: functional, organism-based; design: dose 50 mg/kg
In short: (§5)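 Mice were dosed by oral gavage at 10 or 50 mg/kg. Brain, spleen and kidney were collected. Endogenous LRRK2 was resolved by SDS–PAGE and blotted with phospho-specific antibodies to Ser910 and Ser935 and with an antibody to total LRRK2.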

[24] = system: Mus musculus; experiment: Inhibition of LRRK2 phosphorylation at Ser910 in C57BL/6 mouse brain at 10 to 50 mg/kg, po administered for 8 hrs followed by 2 hrs dosing; format: functional, organism-based; in short: as §5
[25] = target: Calcium/calmodulin-dependent protein kinase kinase 2 (Homo sapiens) (UniProt Q96RR4); experiment: Inhibition of CAMKKb assessed as residual activity at 10 uM relative to control
[26] = target: T2, Cyclin-dependent kinase 2/cyclin A (Homo sapiens); experiment: Inhibition of CDK2-Cyclin A assessed as residual activity at 10 uM relative to control; format: protein-complex assay
[27] = target: Ephrin type-A receptor 2 (Homo sapiens) (UniProt P29317); experiment: Inhibition of EPH-A2 assessed as residual activity at 1 uM relative to control; in short: as §4
[28] = target: Insulin receptor-related protein (Homo sapiens) (UniProt P14616); experiment: Inhibition of IRR assessed as residual activity at 1 uM relative to control
[29] = target: Serine/threonine-protein kinase STK11 (Homo sapiens) (UniProt Q15831); experiment: Inhibition of LKB1 assessed as residual activity at 1 uM relative to control
[30] = target: MAP kinase-interacting serine/threonine-protein kinase 2 (Homo sapiens) (UniProt Q9HBH9); experiment: Inhibition of MNK2 assessed as residual activity at 1 uM relative to control
[31] = target: Mitogen-activated protein kinase 12 (Homo sapiens) (UniProt P53778); experiment: Inhibition of p38gamma MAPK assessed as residual activity at 1 uM relative to control; in short: as §1
[32] = target: RAC-alpha serine/threonine-protein kinase (Homo sapiens) (UniProt P31749); experiment: Inhibition of PKBalpha assessed as residual activity at 1 uM relative to control
[33] = target: Protein kinase C alpha type (Homo sapiens) (UniProt P17252); experiment: Inhibition of PKCalpha assessed as residual activity at 1 uM relative to control
[34] = target: Receptor-interacting serine/threonine-protein kinase 2 (Homo sapiens) (UniProt O43353); experiment: Inhibition of RIPK2 assessed as residual activity at 1 uM relative to control
[35] = Inhibition of CK2 assessed as residual activity at 1 uM relative to control
[36] = Inhibition of CK1 assessed as residual activity at 1 uM relative to control

Activity [1]: 18% | Activity [2]: 73% | Activity [3]: 95% | Activity [5]: 66% | Activity [6]: 77% | Activity [7]: 30% | Activity [8]: 75% | Activity [9]: 96% | inhibition [10]: Dose-dependent effect | inhibition [11]: Dose-dependent effect | inhibition [12]: Active | AUClast [13]: 6374 ng·h/mL | AUClast [14]: 14430 ng·h/mL | Activity [15]: 110% | Activity [16]: 68% | Activity [17]: 20% | Activity [18]: 71% | Activity [19]: 47% | Activity [20]: 129% | Activity [21]: 68% | Activity [22]: 102% | Activity [25]: 5% | Activity [26]: 38% | Activity [27]: 70% | Activity [28]: 98% | Activity [29]: 94% | Activity [30]: 101% | Activity [31]: 102% | Activity [32]: 102% | Activity [33]: 109% | Activity [34]: 94% | Activity [35]: 75% | Activity [36]: 102%
SMILES: COc1cc(N2CCC(N3CCN(C)CC3)CC2)ccc1Nc1ncc(Cl)c(Nc2ccccc2S(=O)(=O)C(C)C)n1 [TAE-684]
Activity [4]: 26% | inhibition [23]: Active | inhibition [24]: inactive
